This is an account of results in PubChem BioAssay.

Each structure is given as a SMILES string. The source made the active and inactive calls. Unless noted, no stated cut-off is given here; in the data, active means inhibition above about 30%; inactive means the rest.

Assay [1] in a line: Her2 expression decrease, cell viability multiplex – SKBR3 breast tumor cells, AlphaScreen, ATP viability, primary screen (AID 461;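 active means Her2 level under about 52% in both replicate screens, with viability over 70% of control, limit read from the data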;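 on Her2 level: lower value means less Her2 protein in the cells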;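 on viability: percent of carrier control wells set as 100% viability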). The settings on record: SKBR3 Her2 protein level, 18-24 h, measured here: SKBR3 viability, ATP luminescence, at 10 µM.
Assay [2] deals with Receptor tyrosine-protein kinase erbB-2 (Homo sapiens) (UniProt P04626). The description is as above. The settings on record: 18-24 h, at 10 µM, stronger effect = lower value.
Assay [3] can be described thus: reduced viability of SK-BR-3 breast cancer cells – cell-based, 24 h, human, pilot screen (AID 572;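 active means viability at or below 10% of carrier control in both of two separate runs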;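 further: compound exposure lasted between 18 and 24 h rather than exactly 24 h; 100% = carrier-treated control wells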). Particulars: SK-BR-3 viability, CellTiter-Glo luminescence, at 10 µM, stronger effect = lower value.
Assay [4] can be described thus: HUVEC growth inhibition – cell-based, human, primary screen (AID 575;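 active means viability at or below 30% in both replicate assays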;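 further: 100% = median of untreated cell wells with 0.1% DMSO on each plate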). The settings on record: HUVEC proliferation, CellTiter-Glo luminescence, 72 h; at 10 µM; stronger effect = lower value. In outline:
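Assay system: primary human umbilical vein endothelial cells / Buffer or medium: endothelial basal medium with 2% FBS plus growth supplements / Compound dosing: one dose, 10 µM final, 0.1% DMSO / Timing: 72 h treatment at 37 °C / Signal: CTG luminescence / Benchmarks: 32 DMSO-only cell-control wells (high), 32 MePR drug-control wells (low) per plate / Plate: collagen-coated 384-well format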

A short description of assay [5]: H69AR cell proliferation blockers – human, duplicate replicates, primary screen (AID 580;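 active means viability at or under a set limit in both replicates, limit being median viability minus 3 SD, cut at about 48% in these data, passing the limit was not always enough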;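 further: 100% = mean luminescence of untreated wells and 0% = no signal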). The settings on record: H69AR lung tumor cells viability, ATP luminescence, 72 h; at 10 µM; stronger effect = lower value.
Assay [6] in a line: MRP1 drug-resistance reversers in H69AR cells – cell-based, doxorubicin co-treatment, pilot screen (AID 601;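 active means viability loss from added drug above about 55%, and viability with drug at most 40%, in both replicates, limit read from the data, passing the limit was not always enough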). The settings on record: CellTiter-Glo, 72 h, at 10 µM; for differential viability (reversal): stronger effect = higher value. (ATP-based viability assays read luminescence as a measure of living cells.)
The nature of assay [7]: yeast transport mutant growth inhibition pilot in 384-well plates, post-Golgi transport modulator project (AID 636; in the data active means inhibition above about 31%). The settings on record: absorbance 615 nm, about 18 h, stronger effect = higher value.
Assay [8] can be described thus: growth suppression of yeast trafficking mutant, preliminary HTS, modulators of trafficking downstream of Golgi apparatus project, 1536-format plate, OD 615 nm (AID 637). Particulars: yeast transport mutant growth, absorbance 615 nm, 18 h; stronger effect = higher value.
[9] abbreviates: H69AR cells + 2 uM doxorubicin, measured here: viability with 2 uM doxorubicin, stronger effect = lower value.
Setting [10] is: H69AR cells, compound alone cytotoxicity.

In general, viability refers to a read-out of living cells in per cent, often relative to untreated cells. In general, inhibition refers to the change of the read-out against control, counted positive when it falls.

Sequence of Receptor tyrosine-protein kinase erbB-2 (Homo sapiens) (P04626 whole entry, looked up): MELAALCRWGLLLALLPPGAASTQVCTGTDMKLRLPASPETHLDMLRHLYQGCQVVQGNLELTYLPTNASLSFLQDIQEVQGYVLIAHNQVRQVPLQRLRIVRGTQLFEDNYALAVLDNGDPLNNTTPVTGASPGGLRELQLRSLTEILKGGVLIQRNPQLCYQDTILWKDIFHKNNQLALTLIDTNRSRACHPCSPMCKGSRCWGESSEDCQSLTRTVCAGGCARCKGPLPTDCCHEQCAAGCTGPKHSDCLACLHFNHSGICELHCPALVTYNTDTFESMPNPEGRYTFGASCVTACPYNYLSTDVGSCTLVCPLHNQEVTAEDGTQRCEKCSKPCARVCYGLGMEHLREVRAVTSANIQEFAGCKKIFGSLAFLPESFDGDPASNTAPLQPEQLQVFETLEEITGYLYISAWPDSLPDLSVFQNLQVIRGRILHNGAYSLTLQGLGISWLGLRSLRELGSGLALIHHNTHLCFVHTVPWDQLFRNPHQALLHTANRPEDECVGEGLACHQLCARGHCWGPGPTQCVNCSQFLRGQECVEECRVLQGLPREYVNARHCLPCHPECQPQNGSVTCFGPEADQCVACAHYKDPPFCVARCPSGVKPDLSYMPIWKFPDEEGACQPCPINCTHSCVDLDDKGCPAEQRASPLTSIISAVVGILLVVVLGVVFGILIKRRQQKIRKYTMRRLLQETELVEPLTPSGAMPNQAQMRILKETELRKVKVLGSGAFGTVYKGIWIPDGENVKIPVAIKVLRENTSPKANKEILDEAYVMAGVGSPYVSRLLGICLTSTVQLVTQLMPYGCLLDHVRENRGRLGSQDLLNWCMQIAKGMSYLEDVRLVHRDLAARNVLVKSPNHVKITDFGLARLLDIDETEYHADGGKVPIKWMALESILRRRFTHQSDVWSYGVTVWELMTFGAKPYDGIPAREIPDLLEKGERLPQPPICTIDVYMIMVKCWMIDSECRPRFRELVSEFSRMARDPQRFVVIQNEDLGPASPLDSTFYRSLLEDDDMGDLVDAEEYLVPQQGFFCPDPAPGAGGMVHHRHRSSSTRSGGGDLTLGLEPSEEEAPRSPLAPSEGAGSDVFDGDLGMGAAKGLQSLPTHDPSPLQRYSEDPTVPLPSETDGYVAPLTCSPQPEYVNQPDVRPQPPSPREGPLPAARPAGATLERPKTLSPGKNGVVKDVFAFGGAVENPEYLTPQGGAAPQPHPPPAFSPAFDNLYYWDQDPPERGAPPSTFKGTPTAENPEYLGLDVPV

Consider `CC1(C)Cc2c(c(-c3ccccc3)nc(N3CCCC3)c2C(N)=O)CO1`, for which the viability in assay [1] is 106%; in assay [3], 106% (inactive); in assay [4], 92.3% (inactive); in assay [5], 87% (inactive); in assay [6] (setting [9]), 82.4%; in assay [6] (setting [10]), 87%. In assay [2], the Her2 level was 97.5% (inactive). In addition, the differential viability (reversal) in assay [6] (H69AR cells + 2 uM doxorubicin) was 4.6% (inactive). In addition, the inhibition in assay [7] was -1.95% (inactive); in assay [8], 1.15% (inactive).

Take `COc1ccc(C)cc1S(=O)(=O)N(C)CC(=O)Nc1ccc2c(c1)OCCO2`: the viability in assay [1] was 92%; in assay [3], 92% (inactive); in assay [4], 107% (inactive); in assay [5], 89.1% (inactive); in assay [6] (setting [9]) it was 83.2%; in assay [6] (setting [10]), 89.1%. Besides, in assay [2], the Her2 level is 92% (inactive). Further, the differential viability (reversal) in assay [6] (H69AR cells + 2 uM doxorubicin) was 5.96% (inactive). The inhibition in assay [7] is -5.33% (inactive); in assay [8], -12.5% (inactive).

For the compound `COc1ccc(S(=O)(=O)n2ccnc2)c2cccnc12`, the viability in assay [1] is 94.5%; in assay [3], 94.5% (inactive); in assay [4], 90.7% (inactive); in assay [5], 96.1% (inactive); in assay [6] (setting [9]) it was 97.1%; in assay [6] (setting [10]), 96.1%. For the same compound, the Her2 level in assay [2] was 110% (inactive). The differential viability (reversal) in assay [6] (H69AR cells + 2 uM doxorubicin) is -0.965% (inactive). Also, the inhibition was -2.13% (inactive) in assay [7] and -4.1% (inactive) in assay [8].

On to `CC(C)OC(=O)CSc1nnc(Cc2ccccc2)n1Cc1ccco1`, for which the viability was 92.5% in assay [1]; 92.5% (inactive) in assay [3]; 84.7% (inactive) in assay [4]; 92.4% (inactive) in assay [5]; 86.3% in assay [6] (setting [9]); 92.4% in assay [6] (setting [10]). The Her2 level in assay [2] was 91.5% (inactive). Moreover, the differential viability (reversal) in assay [6] (H69AR cells + 2 uM doxorubicin) is 6.06% (inactive). Besides, the inhibition in assay [7] is -4.27% (inactive); in assay [8] it was 14.1% (inactive).

Regarding `CCn1cc(C(=O)N2CCCC2)c(=O)c2cc(S(=O)(=O)N3CCOCC3)ccc21`, the viability in assay [1] is 116%; in assay [3], 116% (inactive); in assay [4] it was 92.2% (inactive); in assay [5], 99.5% (inactive); in assay [6] (setting [9]), 98.3%; in assay [6] (setting [10]), 99.5%. Moreover, the Her2 level in assay [2] is 99% (inactive). The differential viability (reversal) in assay [6] (H69AR cells + 2 uM doxorubicin) was 1.21% (inactive). The inhibition in assay [7] is -5.92% (inactive); in assay [8], -6.51% (inactive).

For `Cc1cc(C)c2c(N)c(C(=O)N3CCN(c4ncccn4)CC3)sc2n1`, the viability in assay [1] was 104%; in assay [3], 104% (inactive); in assay [4] it was 98.2% (inactive); in assay [5], 101% (inactive); in assay [6] (setting [9]), 101%; in assay [6] (setting [10]), 101%. Further, the Her2 level in assay [2] was 96.5% (inactive). For the same compound, the differential viability (reversal) in assay [6] (H69AR cells + 2 uM doxorubicin) is 0.855% (inactive). In addition, the inhibition in assay [7] was -5.53% (inactive); in assay [8], 0.49% (inactive).

In the case of `CCOC(=O)C1CCN(c2nc3ccccc3nc2C(C#N)C(=O)OCCOC)CC1` (stereo not given), the viability in assay [1] is 97%; in assay [3], 97% (inactive); in assay [4] it was 78.3% (inactive); in assay [5] it was 79.4% (inactive); in assay [6] (setting [9]), 51.7%; in assay [6] (setting [10]), 79.4%. In addition, in assay [2], the Her2 level is 98% (inactive). The differential viability (reversal) in assay [6] (H69AR cells + 2 uM doxorubicin) was 27.7% (inactive). The inhibition was -6.71% (inactive) in assay [7] and 0.16% (inactive) in assay [8].

Consider `COc1ccc(Cl)cc1S(=O)(=O)n1cnc2ccccc21`, for which the viability in assay [1] was 99%; in assay [3] it was 99% (inactive); in assay [4], 59.1% (inactive); in assay [5] it was 33.7% (active); in assay [6] (setting [9]) it was 83.5%; in assay [6] (setting [10]), 33.7%. Moreover, the Her2 level in assay [2] was 106% (inactive). In assay [6] (H69AR cells + 2 uM doxorubicin), the differential viability (reversal) was -49.8% (inactive). The inhibition is -4.59% (inactive) in assay [7] and -2.3% (inactive) in assay [8].

Consider `O=C(NCCCNC1CCCCC1)c1ccc(/C=N/O)nc1`, for which the viability was 84% in assay [1]; 84% (inactive) in assay [3]; 92.4% (inactive) in assay [4]; 103% (inactive) in assay [5]; 98.6% in assay [6] (setting [9]); 103% in assay [6] (setting [10]). In addition, in assay [2], the Her2 level is 96% (inactive). For the same compound, the differential viability (reversal) in assay [6] (H69AR cells + 2 uM doxorubicin) is 4.55% (inactive). For the same compound, the inhibition was -0.91% (inactive) in assay [7] and -5.71% (inactive) in assay [8].

As for `CCN(CC)c1ncc(C)c(=O)[nH]1`, the viability in assay [1] is 103%; in assay [3] it was 103% (inactive); in assay [4] it was 105% (inactive); in assay [5], 88.8% (inactive); in assay [6] (setting [9]) it was 94.5%; in assay [6] (setting [10]), 88.8%. The Her2 level in assay [2] is 106% (inactive). In addition, in assay [6] (H69AR cells + 2 uM doxorubicin), the differential viability (reversal) was -5.64% (inactive). The inhibition in assay [7] is -3.47% (inactive); in assay [8], 19% (inactive).

As for `CC(=O)Nc1ccc(NS(=O)(=O)C(F)(F)F)cc1`, the viability in assay [1] was 82.5%; in assay [3], 82.5% (inactive); in assay [4], 93.9% (inactive); in assay [5] it was 92.6% (inactive); in assay [6] (setting [9]), 96.3%; in assay [6] (setting [10]), 92.6%. For the same compound, the Her2 level in assay [2] was 97% (inactive). In addition, the differential viability (reversal) in assay [6] (H69AR cells + 2 uM doxorubicin) was -3.72% (inactive). The figures for the inhibition in assay [7] and in assay [8] were -2.34% (inactive) and 1.48% (inactive), respectively.

On to `COC(=O)Cn1cnc2c(nnn2-c2ccc(C)cc2)c1=O`, for which the viability was 86% in assay [1]; 86% (inactive) in assay [3]; 112% (inactive) in assay [4]; 94.7% (inactive) in assay [5]; 87.7% in assay [6] (setting [9]); 94.7% in assay [6] (setting [10]). Also, in assay [2], the Her2 level is 108% (inactive). In assay [6] (H69AR cells + 2 uM doxorubicin), the differential viability (reversal) is 7% (inactive). The results for the inhibition in assay [7] and in assay [8] were -6.62% (inactive) and -2.17% (inactive), respectively.

On to `Cc1c(C(=O)N2CCOCC2)oc2ccc(S(=O)(=O)N3CCCC3)cc12`, for which the viability in assay [1] was 95%; in assay [3], 95% (inactive); in assay [4] it was 94.3% (inactive); in assay [5], 87.8% (inactive); in assay [6] (setting [9]), 94%; in assay [6] (setting [10]), 87.8%. For the same compound, the Her2 level in assay [2] was 109% (inactive). Further, the differential viability (reversal) in assay [6] (H69AR cells + 2 uM doxorubicin) was -6.14% (inactive). The inhibition was -6.35% (inactive) in assay [7] and -4.59% (inactive) in assay [8].

`CCOc1ccc(-n2c(C)nc3c(cnn3-c3ccc(Cl)cc3)c2=O)cc1`: the viability in assay [1] is 95%; in assay [3], 95% (inactive); in assay [4] it was 80.3% (inactive); in assay [5] it was 80.7% (inactive); in assay [6] (setting [9]) it was 86.8%; in assay [6] (setting [10]), 80.7%. For the same compound, the Her2 level in assay [2] is 99.5% (inactive). Moreover, the differential viability (reversal) in assay [6] (H69AR cells + 2 uM doxorubicin) was -6.13% (inactive). Further, the inhibition in assay [7] is -0.39% (inactive); in assay [8] it was -3.06% (inactive).
